Key:
Cathepsin D = Cathepsin D (Homo sapiens, UniProt P07339); assay: In vitro inhibition of human liver cathepsin D.
Outline: (§1)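 Fluorogenic DABCYL-Glu-Arg-Nle-Phe-Leu-Ser-Phe-Pro-EDANS substrate at 3 µM in 100 mM sodium acetate pH 4.5, 10% glycerol, 0.01% Tween 20. Inhibitors were serially diluted in DMSO and added just before substrate, at 1% final DMSO. Fluorescence increase was read over a linear 10 min. IC50 came from a competitive Langmuir fit, and Ki = IC50/(1+[S]/Km), with Km from Michaelis-Menten.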

Plasmepsin II = Plasmepsin II (Plasmodium falciparum, UniProt P46925); assay: In vitro inhibition of aspartic protease plasmepsin (Plm) II of Plasmodium falciparum; outline: as §1
Plasmepsin I = Plasmepsin I (Plasmodium falciparum, UniProt P39898); assay: In vitro inhibition of aspartic protease plasmepsin-1 (Plm) of Plasmodium falciparum.; outline: as §1
Plasmodium falciparum [1] = assay: Growth inhibition of Plasmodium falciparum infected human erythrocytes at 5 uM; assay type: functional
Outline: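 P. falciparum clone 3D7 was used as a highly synchronous early-trophozoite culture at ~1% haematocrit and 1% parasitaemia, with [3H]hypoxanthine at 10 µCi/ml. Compound was added at 1–5 µM final, with DMSO at most 1% v/v. Cultures grew 37 °C, 30 h, to schizonts, then were harvested onto filters for β-counting. Radioactivity was expressed relative to DMSO-only wells, from four independent experiments.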

Plasmodium falciparum [2] = assay: Growth inhibition of Plasmodium falciparum infected human erythrocytes at 20 uM; assay type: functional

Chain of Plasmepsin II (P46925 whole entry): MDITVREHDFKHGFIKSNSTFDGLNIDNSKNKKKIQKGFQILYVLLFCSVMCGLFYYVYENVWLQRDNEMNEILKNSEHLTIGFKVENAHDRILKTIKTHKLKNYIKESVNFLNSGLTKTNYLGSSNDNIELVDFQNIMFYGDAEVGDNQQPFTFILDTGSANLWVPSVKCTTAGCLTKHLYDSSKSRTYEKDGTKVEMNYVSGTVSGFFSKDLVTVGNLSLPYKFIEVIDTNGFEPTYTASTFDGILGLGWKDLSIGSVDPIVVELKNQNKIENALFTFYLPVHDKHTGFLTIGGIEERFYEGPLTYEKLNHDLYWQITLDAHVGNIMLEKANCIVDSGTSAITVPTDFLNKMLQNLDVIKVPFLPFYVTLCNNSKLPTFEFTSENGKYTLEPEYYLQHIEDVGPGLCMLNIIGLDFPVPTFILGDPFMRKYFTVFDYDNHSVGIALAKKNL
Chain of Cathepsin D (P07339 65-162 limits assumed): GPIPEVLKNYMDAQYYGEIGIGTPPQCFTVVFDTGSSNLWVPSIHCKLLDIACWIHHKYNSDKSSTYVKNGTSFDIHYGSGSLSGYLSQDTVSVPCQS
Chain of Cathepsin D (P07339 169-412 limits assumed): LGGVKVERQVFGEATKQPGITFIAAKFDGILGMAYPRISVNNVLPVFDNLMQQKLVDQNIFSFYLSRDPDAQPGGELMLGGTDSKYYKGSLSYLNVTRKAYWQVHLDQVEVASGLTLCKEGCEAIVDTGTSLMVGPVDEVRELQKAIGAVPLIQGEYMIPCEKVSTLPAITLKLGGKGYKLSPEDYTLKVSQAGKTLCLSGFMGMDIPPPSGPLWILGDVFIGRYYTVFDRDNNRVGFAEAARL
Chain of Plasmepsin I (P39898 whole entry): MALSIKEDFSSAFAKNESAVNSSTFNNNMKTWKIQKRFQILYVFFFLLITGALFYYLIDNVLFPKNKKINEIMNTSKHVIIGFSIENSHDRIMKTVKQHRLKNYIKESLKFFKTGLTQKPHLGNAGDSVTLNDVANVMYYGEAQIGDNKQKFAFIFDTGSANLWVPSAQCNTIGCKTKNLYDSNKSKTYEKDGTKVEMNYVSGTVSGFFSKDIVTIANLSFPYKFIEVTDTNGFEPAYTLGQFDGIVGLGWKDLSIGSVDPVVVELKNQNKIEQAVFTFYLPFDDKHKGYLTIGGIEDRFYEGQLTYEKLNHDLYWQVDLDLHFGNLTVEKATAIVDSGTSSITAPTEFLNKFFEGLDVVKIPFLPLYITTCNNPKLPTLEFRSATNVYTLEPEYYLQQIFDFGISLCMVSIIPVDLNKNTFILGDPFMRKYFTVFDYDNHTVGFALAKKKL

`O=C(C[C@H](O)[C@H](COCc1ccc(Br)cc1)NC(=O)c1c(F)cc(F)cc1F)NC1CCCCC1` was tested, and the Ki (Cathepsin D) was > 5900 nM, the Ki (Plasmepsin II) was 230 nM and the Ki (Plasmepsin I) was 822 nM.
`CC(C)[C@H](NC(=O)c1ccccn1)C(=O)N[C@@H](COCc1ccc(Br)cc1)[C@@H](O)CC(=O)NCCNc1ccccc1` gave a Ki (Cathepsin D) of 265 nM, a Ki (Plasmepsin II) of 74 nM and an inhibition at 5 µM (Plasmodium falciparum [1]) of 25%. It also gave a Ki (Plasmepsin I) of 8.9 nM.
In the case of `CC(C)C[C@H](NC(=O)[C@H](C)NC(=O)C[C@H](O)[C@H](COCc1ccc(Br)cc1)NC(=O)[C@@H]1Cc2ccccc2N1)C(N)=O`, the Ki (Cathepsin D) is reported as 322 nM, the Ki (Plasmepsin II) is reported as 144 nM and the inhibition at 5 µM (Plasmodium falciparum [1]) is reported as 16%. The Ki (Plasmepsin I) was 59 nM.
`CC(C)C[C@H](NC(=O)[C@H](C)NC(=O)C[C@H](O)[C@H](COCc1ccc(Br)cc1)NC(=O)c1c(F)cc(F)cc1F)C(N)=O` was tested, and the Ki (Cathepsin D) was > 4000 nM, the Ki (Plasmepsin II) was 10 nM and the Ki (Plasmepsin I) was 3.4 nM.
With `CC(C)[C@H](NC(=O)c1ccccn1)C(=O)N[C@@H](COCc1ccc(Br)cc1)[C@@H](O)CC(=O)NCc1ccccc1` the Ki (Cathepsin D) was 586 nM, the Ki (Plasmepsin II) was 41 nM and the Ki (Plasmepsin I) was 3.9 nM.
In the case of `CC(C)[C@H](NC(=O)c1ccccn1)C(=O)N[C@@H](COCc1ccc(Br)cc1)[C@@H](O)CC(=O)NCc1ccc(C#N)cc1`, the Ki (Cathepsin D) is reported as 623 nM, the Ki (Plasmepsin II) is reported as 256 nM and the Ki (Plasmepsin I) is reported as 53 nM.
In the case of `COCCCNC(=O)C[C@H](O)[C@H](COCc1ccc(Br)cc1)NC(=O)[C@@H](NC(=O)c1ccccn1)C(C)C`, the Ki (Cathepsin D) is reported as > 4000 nM, the Ki (Plasmepsin II) is reported as 248 nM and the Ki (Plasmepsin I) is reported as 49 nM.
`CC(C)C[C@H](NC(=O)[C@H](C)NC(=O)C[C@H](O)[C@H](COCc1ccc(Br)cc1)NC(=O)[C@@H](NC(=O)c1ccccn1)C(C)C)C(N)=O` gave a Ki (Cathepsin D) of 4.9 nM, a Ki (Plasmepsin II) of 2.2 nM and a Ki (Plasmepsin I) of 0.5 nM.
Compound `CC(C)C[C@H](NC(=O)[C@H](C)NC(=O)C[C@H](O)[C@H](COCc1ccc(Br)cc1)NC(=O)CC(c1ccccc1)c1ccccc1)C(N)=O` has a Ki (Cathepsin D) of 100 nM, a Ki (Plasmepsin II) of 284 nM and a Ki (Plasmepsin I) of 40 nM.
For `COc1cccc(CCNC(=O)C[C@H](O)[C@H](COCc2ccc(Br)cc2)NC(=O)[C@@H](NC(=O)c2ccccn2)C(C)C)c1`, the Ki (Cathepsin D) was 140 nM, the Ki (Plasmepsin II) was 29 nM and the inhibition at 5 µM (Plasmodium falciparum [1]) was 25%. It also gave a Ki (Plasmepsin I) of 6.7 nM.
Compound `CC(C)C[C@H](NC(=O)[C@H](C)NC(=O)C[C@H](O)[C@H](COCc1ccc(Br)cc1)NC(=O)c1ccc(Cl)c(Cl)c1)C(N)=O` has a Ki (Cathepsin D) of 1810 nM, a Ki (Plasmepsin II) of 91 nM and a Ki (Plasmepsin I) of 32 nM.
With `COc1cccc(CCNC(=O)C[C@H](O)[C@H](COCc2ccc(Br)cc2)NC(=O)c2c(F)cc(F)cc2F)c1` the Ki (Cathepsin D) was > 5900 nM, the Ki (Plasmepsin II) was 390 nM and the Ki (Plasmepsin I) was 619 nM.
Work on `CC(C)C[C@H](NC(=O)[C@H](C)NC(=O)C[C@H](O)[C@H](CCc1ccccc1)NC(=O)[C@@H](NC(=O)c1ccccn1)C(C)C)C(N)=O` yielded a Ki (Cathepsin D) of 980 nM, a Ki (Plasmepsin II) of 46 nM and an inhibition at 5 µM (Plasmodium falciparum [1]) of 41%. The Ki (Plasmepsin I) was 27 nM.
`CC(C)C[C@H](NC(=O)[C@H](C)NC(=O)C[C@H](O)[C@H](COCc1ccc(Br)cc1)NC(=O)Cc1cccs1)C(N)=O` was tested, and the Ki (Cathepsin D) was 35 nM, the Ki (Plasmepsin II) was 348 nM and the Ki (Plasmepsin I) was 24 nM.
`CC(C)C[C@H](NC(=O)[C@H](C)NC(=O)C[C@H](O)[C@H](COCc1ccc(Br)cc1)NC(=O)[C@H](NC(=O)c1ccccn1)C(C)C)C(N)=O` showed a Ki (Cathepsin D) of 41 nM, a Ki (Plasmepsin II) of 15 nM and an inhibition at 5 µM (Plasmodium falciparum [1]) of 50%. It also gave a Ki (Plasmepsin I) of 6.4 nM.
`CC(C)C[C@H](NC(=O)[C@H](C)NC(=O)C[C@H](O)[C@H](COCc1ccccc1)NC(=O)[C@@H](NC(=O)c1ccccn1)C(C)C)C(N)=O` showed a Ki (Cathepsin D) of 41 nM, a Ki (Plasmepsin II) of 11 nM and an inhibition at 5 µM (Plasmodium falciparum [1]) of 37%. The Ki (Plasmepsin I) was 5.4 nM.
In the case of `CCCCNC(=O)C[C@H](O)[C@H](COCc1ccc(Br)cc1)NC(=O)[C@@H](NC(=O)c1ccccn1)C(C)C`, the Ki (Cathepsin D) is reported as 473 nM, the Ki (Plasmepsin II) is reported as 68 nM and the Ki (Plasmepsin I) is reported as 8.1 nM.
Compound `CC(C)C[C@H](NC(=O)[C@H](C)NC(=O)C[C@H](O)[C@H](Cc1ccccc1)NC(=O)[C@@H](NC(=O)c1ccccn1)C(C)C)C(N)=O` has an inhibition at 20 µM (Plasmodium falciparum [2]) of 54%.
Work on `CC(C)[C@H](NC(=O)c1ccccn1)C(=O)N[C@@H](COCc1ccc(Br)cc1)[C@@H](O)CC(=O)NC1CCCCC1` yielded a Ki (Cathepsin D) of 217 nM, a Ki (Plasmepsin II) of 25 nM and an inhibition at 5 µM (Plasmodium falciparum [1]) of 21%. The Ki (Plasmepsin I) was 4.1 nM.
Compound `CC(C)C[C@H](NC(=O)[C@H](C)NC(=O)C[C@H](O)[C@H](COCc1ccc(Br)cc1)NC(=O)C(c1ccccc1)c1ccccc1)C(N)=O` has a Ki (Cathepsin D) of 52 nM, a Ki (Plasmepsin II) of 139 nM and an inhibition at 5 µM (Plasmodium falciparum [1]) of 10%. The Ki (Plasmepsin I) was 57 nM.
`CC(C)[C@H](NC(=O)c1ccccn1)C(=O)N[C@@H](COCc1ccc(Br)cc1)[C@@H](O)CC(=O)NCCCc1ccccc1` showed a Ki (Cathepsin D) of 459 nM, a Ki (Plasmepsin II) of 30 nM and a Ki (Plasmepsin I) of 5.4 nM.
`CC(C)C[C@H](NC(=O)[C@H](C)NC(=O)C[C@H](O)[C@H](COCc1ccc(Br)cc1)NC(=O)c1ccc2c(c1)OCO2)C(N)=O` was tested, and the Ki (Cathepsin D) was > 5900 nM, the Ki (Plasmepsin II) was 131 nM and the Ki (Plasmepsin I) was 29 nM.

Source: ChEMBL document CHEMBL1148335, “Design and synthesis of potent inhibitors of the malaria aspartyl proteases plasmepsin I and II. Use of solid-phase synthesis to explore novel statine motifs” (J Med Chem, 2004)
